According to ChEMBL document CHEMBL5143735, “Design, Synthesis, and Characterization of [18F]mG2P026 as a High-Contrast PET Imaging Ligand for Metabotropic Glutamate Receptor 2” (J Med Chem, 2022):

Experiments:
[1] = target: Metabotropic glutamate receptor 5 (Homo sapiens, UniProt P41594); experiment: Agonist activity at mGlu5 receptor (unknown origin) expressed in human Flp-In-T-REx-293 cells by Ca2+ mobilization assay
[2] = target: Metabotropic glutamate receptor 1 (Homo sapiens, UniProt Q13255); experiment: Agonist activity at mGlu1 receptor (unknown origin) expressed in human Flp-In-T-REx-293 cells by Ca2+ mobilization assay
Chain of Metabotropic glutamate receptor 1 (Q13255 whole entry): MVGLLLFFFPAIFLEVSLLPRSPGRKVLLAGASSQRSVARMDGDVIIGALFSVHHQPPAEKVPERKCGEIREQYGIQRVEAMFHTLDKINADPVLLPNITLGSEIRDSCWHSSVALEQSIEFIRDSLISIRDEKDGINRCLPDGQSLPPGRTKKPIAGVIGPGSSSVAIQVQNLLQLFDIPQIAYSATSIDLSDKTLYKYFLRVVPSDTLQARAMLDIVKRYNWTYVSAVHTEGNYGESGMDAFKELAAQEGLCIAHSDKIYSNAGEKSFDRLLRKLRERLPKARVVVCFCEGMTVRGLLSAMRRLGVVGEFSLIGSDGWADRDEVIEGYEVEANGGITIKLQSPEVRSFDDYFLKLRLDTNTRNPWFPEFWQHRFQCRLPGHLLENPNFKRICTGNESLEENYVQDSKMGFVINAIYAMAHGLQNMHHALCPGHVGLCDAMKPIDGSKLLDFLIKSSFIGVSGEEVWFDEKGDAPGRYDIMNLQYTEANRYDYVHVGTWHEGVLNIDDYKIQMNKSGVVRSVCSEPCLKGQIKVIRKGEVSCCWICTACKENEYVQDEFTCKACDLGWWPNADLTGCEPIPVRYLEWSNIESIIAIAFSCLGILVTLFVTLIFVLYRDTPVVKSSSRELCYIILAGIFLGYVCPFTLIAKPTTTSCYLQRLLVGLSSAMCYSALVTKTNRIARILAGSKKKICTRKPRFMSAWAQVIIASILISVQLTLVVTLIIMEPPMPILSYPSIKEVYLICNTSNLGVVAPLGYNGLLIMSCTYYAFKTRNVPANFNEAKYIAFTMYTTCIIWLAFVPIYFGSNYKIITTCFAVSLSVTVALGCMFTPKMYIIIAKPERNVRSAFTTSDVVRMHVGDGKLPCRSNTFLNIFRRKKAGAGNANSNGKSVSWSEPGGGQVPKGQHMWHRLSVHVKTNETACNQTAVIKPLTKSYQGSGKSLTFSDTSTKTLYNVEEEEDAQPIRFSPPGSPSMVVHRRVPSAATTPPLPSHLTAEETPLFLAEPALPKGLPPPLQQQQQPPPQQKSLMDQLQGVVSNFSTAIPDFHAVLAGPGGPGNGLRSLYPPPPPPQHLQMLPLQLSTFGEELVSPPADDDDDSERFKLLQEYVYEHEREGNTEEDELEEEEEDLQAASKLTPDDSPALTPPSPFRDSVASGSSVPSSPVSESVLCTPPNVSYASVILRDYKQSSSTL

[3] = target: Metabotropic glutamate receptor 6 (Homo sapiens, UniProt O15303); experiment: Agonist activity at mGlu6 receptor (unknown origin) expressed in human Flp-In-T-REx-293 cells by luciferase based GloSensor cAMP Assay; type: functional, cell-based, HEK293
Chain of Metabotropic glutamate receptor 6 (O15303 whole entry): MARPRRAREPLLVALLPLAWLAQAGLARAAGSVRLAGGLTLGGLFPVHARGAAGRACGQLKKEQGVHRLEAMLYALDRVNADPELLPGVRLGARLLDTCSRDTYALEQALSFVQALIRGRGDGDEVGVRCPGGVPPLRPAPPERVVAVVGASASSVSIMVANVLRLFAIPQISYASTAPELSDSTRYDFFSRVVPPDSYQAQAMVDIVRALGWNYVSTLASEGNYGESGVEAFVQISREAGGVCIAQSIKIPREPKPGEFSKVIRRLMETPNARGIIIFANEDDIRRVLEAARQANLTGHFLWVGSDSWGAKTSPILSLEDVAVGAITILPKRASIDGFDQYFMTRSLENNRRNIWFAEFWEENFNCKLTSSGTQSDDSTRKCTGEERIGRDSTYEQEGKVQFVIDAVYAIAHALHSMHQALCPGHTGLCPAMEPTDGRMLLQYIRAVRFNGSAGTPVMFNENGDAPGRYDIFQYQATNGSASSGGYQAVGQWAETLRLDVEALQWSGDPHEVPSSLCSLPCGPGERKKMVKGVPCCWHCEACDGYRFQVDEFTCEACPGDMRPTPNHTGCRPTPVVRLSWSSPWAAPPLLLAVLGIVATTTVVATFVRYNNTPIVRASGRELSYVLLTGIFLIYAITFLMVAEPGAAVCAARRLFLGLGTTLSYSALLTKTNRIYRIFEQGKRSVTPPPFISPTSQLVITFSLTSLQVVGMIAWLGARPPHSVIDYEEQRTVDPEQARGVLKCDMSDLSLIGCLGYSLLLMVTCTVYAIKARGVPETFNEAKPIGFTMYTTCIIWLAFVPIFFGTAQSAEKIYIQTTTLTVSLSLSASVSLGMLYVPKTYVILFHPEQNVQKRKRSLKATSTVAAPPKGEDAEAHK
Outline: (§1)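 Tetracycline-inducible Flp-In T-REx-293 cells stably carrying mGluR4, mGluR6 or mGluR8, grown in DMEM with 10% FBS, hygromycin B and blasticidin at 37 °C, 5% CO2. Gi/o-coupled receptor activation read as intracellular cAMP change by split-luciferase GloSensor biosensor. EC50 from four-parameter logistic fit of concentration–response curves; each assay run at least three times.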

[4] = target: Metabotropic glutamate receptor 4 (Homo sapiens, UniProt Q14833); experiment: Agonist activity at mGlu4 receptor (unknown origin) expressed in human Flp-In-T-REx-293 cells by luciferase based GloSensor cAMP Assay; type: functional, cell-based, HEK293
Chain of Metabotropic glutamate receptor 4 (Q14833 whole entry): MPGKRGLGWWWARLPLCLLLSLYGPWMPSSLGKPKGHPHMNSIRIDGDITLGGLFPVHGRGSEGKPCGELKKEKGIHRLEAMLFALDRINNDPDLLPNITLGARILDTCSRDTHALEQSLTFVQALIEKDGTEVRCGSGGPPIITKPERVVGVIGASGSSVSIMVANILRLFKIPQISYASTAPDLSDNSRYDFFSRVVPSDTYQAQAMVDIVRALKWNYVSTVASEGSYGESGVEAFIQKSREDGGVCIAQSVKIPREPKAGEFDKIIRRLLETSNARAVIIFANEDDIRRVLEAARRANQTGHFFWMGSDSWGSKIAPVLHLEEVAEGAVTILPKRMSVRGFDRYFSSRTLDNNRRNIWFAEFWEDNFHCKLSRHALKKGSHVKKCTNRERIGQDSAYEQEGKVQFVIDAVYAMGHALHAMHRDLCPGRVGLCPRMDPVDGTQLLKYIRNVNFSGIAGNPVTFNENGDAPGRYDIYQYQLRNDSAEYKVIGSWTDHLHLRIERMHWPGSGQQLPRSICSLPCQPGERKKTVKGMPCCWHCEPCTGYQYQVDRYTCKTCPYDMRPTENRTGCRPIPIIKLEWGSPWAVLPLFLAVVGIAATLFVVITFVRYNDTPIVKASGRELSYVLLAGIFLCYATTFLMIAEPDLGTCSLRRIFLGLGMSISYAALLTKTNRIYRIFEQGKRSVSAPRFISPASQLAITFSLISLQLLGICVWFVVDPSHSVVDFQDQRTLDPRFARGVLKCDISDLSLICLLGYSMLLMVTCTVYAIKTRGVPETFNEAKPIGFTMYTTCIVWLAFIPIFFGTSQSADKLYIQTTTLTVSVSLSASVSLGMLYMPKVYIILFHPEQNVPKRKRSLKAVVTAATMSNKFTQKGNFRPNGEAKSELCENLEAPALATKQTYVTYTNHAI
Outline: as §1

[5] = target: Metabotropic glutamate receptor 8 (Homo sapiens, UniProt O00222); experiment: Agonist activity at mGlu8 receptor (unknown origin) expressed in human Flp-In-T-REx-293 cells by luciferase based GloSensor cAMP Assay; type: functional, cell-based, HEK293
Chain of Metabotropic glutamate receptor 8 (O00222 whole entry): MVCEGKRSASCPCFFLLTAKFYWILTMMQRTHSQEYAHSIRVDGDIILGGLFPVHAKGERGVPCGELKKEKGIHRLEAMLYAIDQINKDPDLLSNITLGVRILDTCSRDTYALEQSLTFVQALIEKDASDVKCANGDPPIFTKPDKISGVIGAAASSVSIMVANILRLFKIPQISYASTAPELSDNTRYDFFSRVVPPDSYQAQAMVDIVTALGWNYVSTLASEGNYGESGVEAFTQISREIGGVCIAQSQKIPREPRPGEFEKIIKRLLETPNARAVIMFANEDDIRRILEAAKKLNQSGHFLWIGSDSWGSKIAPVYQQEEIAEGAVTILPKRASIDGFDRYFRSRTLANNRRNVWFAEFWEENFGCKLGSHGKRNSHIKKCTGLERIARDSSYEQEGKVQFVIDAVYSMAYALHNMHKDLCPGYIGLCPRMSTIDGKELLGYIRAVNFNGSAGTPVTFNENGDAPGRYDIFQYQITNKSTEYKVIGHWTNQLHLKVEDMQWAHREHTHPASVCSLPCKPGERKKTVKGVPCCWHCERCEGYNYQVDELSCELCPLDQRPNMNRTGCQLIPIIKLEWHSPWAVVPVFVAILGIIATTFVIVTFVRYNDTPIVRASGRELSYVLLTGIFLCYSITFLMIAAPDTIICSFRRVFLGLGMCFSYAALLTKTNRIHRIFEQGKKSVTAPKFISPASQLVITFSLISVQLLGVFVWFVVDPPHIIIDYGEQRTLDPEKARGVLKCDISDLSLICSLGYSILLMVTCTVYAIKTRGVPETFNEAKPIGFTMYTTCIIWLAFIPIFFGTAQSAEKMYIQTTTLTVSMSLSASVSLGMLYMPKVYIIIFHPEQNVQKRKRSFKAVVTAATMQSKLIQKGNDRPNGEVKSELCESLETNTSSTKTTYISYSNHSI
Outline: as §1

in vivo [6] = conditions: cynomolgus monkey, plasma
[7] = Unbound fraction in cynomolgus monkey plasma measured upto 140 mins by ultracentrifugation
in vivo [8] = conditions: cynomolgus monkey, whole blood and plasma

Chain of Metabotropic glutamate receptor 5 (P41594 whole entry): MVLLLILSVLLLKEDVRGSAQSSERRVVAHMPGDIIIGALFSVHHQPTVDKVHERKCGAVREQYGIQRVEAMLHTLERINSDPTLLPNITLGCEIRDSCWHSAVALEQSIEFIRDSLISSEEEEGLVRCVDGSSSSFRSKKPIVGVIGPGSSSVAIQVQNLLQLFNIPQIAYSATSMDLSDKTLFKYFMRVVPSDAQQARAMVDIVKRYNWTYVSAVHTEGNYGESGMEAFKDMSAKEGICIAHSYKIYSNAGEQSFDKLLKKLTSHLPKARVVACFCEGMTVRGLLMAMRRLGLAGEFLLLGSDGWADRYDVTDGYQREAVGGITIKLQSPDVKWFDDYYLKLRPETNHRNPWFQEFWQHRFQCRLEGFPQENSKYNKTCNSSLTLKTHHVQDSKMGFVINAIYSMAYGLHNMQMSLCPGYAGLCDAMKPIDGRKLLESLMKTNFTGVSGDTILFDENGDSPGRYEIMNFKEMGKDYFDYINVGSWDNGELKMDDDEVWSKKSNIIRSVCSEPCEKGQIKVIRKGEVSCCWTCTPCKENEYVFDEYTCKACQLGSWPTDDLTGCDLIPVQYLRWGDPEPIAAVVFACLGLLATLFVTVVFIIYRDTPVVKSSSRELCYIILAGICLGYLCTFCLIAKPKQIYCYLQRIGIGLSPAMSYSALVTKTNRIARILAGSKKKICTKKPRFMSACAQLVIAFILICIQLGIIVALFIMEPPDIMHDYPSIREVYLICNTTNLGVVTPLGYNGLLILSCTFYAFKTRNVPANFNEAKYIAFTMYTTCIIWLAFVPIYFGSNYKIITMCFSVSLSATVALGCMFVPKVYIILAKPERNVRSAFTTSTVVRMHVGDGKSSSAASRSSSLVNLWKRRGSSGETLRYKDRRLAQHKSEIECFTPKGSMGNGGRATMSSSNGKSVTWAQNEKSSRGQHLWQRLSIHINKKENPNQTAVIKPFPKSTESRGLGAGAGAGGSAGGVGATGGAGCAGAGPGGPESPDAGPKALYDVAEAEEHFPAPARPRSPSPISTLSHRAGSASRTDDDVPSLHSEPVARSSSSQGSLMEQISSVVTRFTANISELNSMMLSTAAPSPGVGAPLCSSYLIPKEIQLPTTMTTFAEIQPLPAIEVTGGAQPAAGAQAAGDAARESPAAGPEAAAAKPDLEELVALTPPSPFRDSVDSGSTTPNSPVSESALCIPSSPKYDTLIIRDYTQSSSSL

EC50 [1] [µM] | EC50 [2] [µM] | EC50 [3] [µM] | EC50 [4] [µM] | EC50 [5] [µM] | remaining at 1.5 h (in vivo [6]) [%] | fraction unbound at 2.333 h [7] | blood plasma ratio at 11 min (in vivo [8]) | Compound
> 10 | > 10 | > 10 | > 10 | > 10 |  |  |  | Fc1ccc(N2CCN(Cc3ccn4c(CC5CC5)nnc4c3C(F)(F)F)CC2)c(Cl)c1
> 10 | > 10 | > 10 | > 10 | > 10 |  |  |  | Fc1cc(Cl)ccc1N1CCN(Cc2ccn3c(CC4CC4)nnc3c2C(F)(F)F)CC1
> 10 | > 10 | > 10 | > 10 | > 10 |  |  |  | Fc1ccccc1N1CCN(Cc2ccn3c(CC4CC4)nnc3c2C(F)(F)F)CC1
> 10 | > 10 | > 10 | > 10 | > 10 |  |  |  | Fc1ccc(N2CCN(Cc3cc(C(F)(F)F)cn4c(CC5CC5)nnc34)CC2)c(F)c1
> 1 | > 1 | > 1 | > 1 | > 1 |  |  |  | O=C(c1cnc2c(cnn2CC2CC2)c1C(F)(F)F)N1CCN(c2ccc(F)cc2F)CC1
 |  |  |  |  | 49.3 | 0.12 | 1.12 | FC(F)(F)c1c(CN2CCC(c3ccc([18F])cc3Cl)CC2)ccn2c(CC3CC3)nnc12
